# Results from ChEMBL document CHEMBL1125339, “Copyrine alkaloids: synthesis, spectroscopic characterization, and antimycotic/antimycobacterial activity of A- and B-ring-functionalized sampangines” (1992).
# How the values were obtained:
# Candida albicans = assay: In vitro antifungal activity against Candida albicans B311.; assay type: functional
# Method in brief: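 Cells grown 24 h at 37 °C in Sabouraud dextrose broth, centrifuged, washed and resuspended in 0.9% saline at 10^6 CFU/mL (hemacytometer). MIC by 2-fold serial dilution in yeast nitrogen broth with a 10 μL loop inoculum. Incubation at 37 °C, read at 24 and 48 h. MIC is the lowest inhibitory concentration. Amphotericin B is the control. Replicate evaluations.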
# [1] = system: Mycobacterium intracellulare; assay: In vitro anti-mycobacterial activity against Mycobacterium intracellular ATCC 23068.; assay type: functional
# Method in brief: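 Organism grown on Lowenstein-Jensen medium for 48 h at 37 °C. Active compounds from the agar-well screen (1 mg/mL, zone >4 mm) go to 2-fold serial broth dilution in Mueller-Hinton broth. 10 μL loop inoculum per tube, 37 °C for 72 h. MIC is the lowest concentration inhibiting growth. Rifampin is the positive control. Replicate evaluations.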
# Cryptococcus neoformans = assay: In vitro antifungal activity against Cryptococcus neoformans ATCC 32264.
# Aspergillus fumigatus = assay: In vitro antifungal activity against Aspergillus fumigatus ATCC 26934.; assay type: functional
# Method in brief: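 Inoculum is a surface-growth suspension from agar slants in sterile water. Compounds active in the agar-well diffusion screen (1 mg/mL, zone >4 mm) are tested by 2-fold serial dilution in Sabouraud dextrose broth. 10 μL loop inoculum, 30 °C, read at 48 and 72 h. MIC is the lowest growth-inhibiting concentration. Amphotericin B is the control. Replicate evaluations.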
SMILES,MIC (Candida albicans) [µg/mL],MIC [1] [µg/mL],MIC (Cryptococcus neoformans) [µg/mL],MIC (Aspergillus fumigatus) [µg/mL]
Cc1c2c(nc3ccccc13)C(=O)c1ccccc1C2=O,25,1.56,25,
CCOc1nc2c3c(nccc3c1Br)-c1ccccc1C2=O,,25,25,
COc1cnc2c3c(nccc13)-c1ccccc1C2=O,3.12,3.12,1.56,
Nc1cnc2c3c(nccc13)-c1ccccc1C2=O,100,,25,
[N-]=[N+]=Nc1cnc2c3c(nccc13)-c1ccccc1C2=O,25,,6.25,
O=C1c2ccccc2-c2nccc3c(Br)cnc1c23,3.12,3.12,0.1,50
Cc1cnc2c3c(nccc13)C(=O)c1ccccc1-2,0.39,0.39,0.39,0.78
COc1cnc2c3c(nccc13)C(=O)c1ccccc1-2,1.56,1.56,0.78,0.78
O=C1c2ccccc2-c2nccc3c(Cl)cnc1c23,0.39,3.12,0.1,
CCc1ccnc2c1C(=O)c1ccccc1C2=O,100,12.5,3.12,
C[C@@H]1[C@H](O)[C@@H](C)/C=C/C=C/C=C/C=C/C=C/C=C/C=C/[C@H](O[C@@H]2O[C@H](C)[C@@H](O)[C@H](N)[C@@H]2O)C[C@@H]2O[C@](O)(C[C@@H](O)C[C@@H](O)[C@H](O)CC[C@@H](O)C[C@@H](O)CC(=O)O[C@H]1C)C[C@H](O)[C@H]2C(=O)O [AMPHOTERICIN B],0.78,,0.39,0.39
O=C1c2ccccc2-c2nccc3c2c1nc1ccccc13 [BENZOSAMPANGINE],0.39,0.39,1.56,0.39
Cc1ccnc2c1C(=O)c1ccccc1C2=O [CLEISTOPHOLINE],12.5,12.5,1.56,100
CO[C@H]1/C=C/O[C@@]2(C)Oc3c(C)c(O)c4c(O)c(c(/C=N/N5CCN(C)CC5)c(O)c4c3C2=O)NC(=O)/C(C)=C\C=C\[C@H](C)[C@H](O)[C@@H](C)[C@@H](O)[C@@H](C)[C@H](OC(C)=O)[C@@H]1C [RIFAMPIN],,0.78,,
O=C1c2ccccc2-c2nccc3ccnc1c23 [SAMPANGINE],1.56,0.78,0.78,1.56
